# Assay results taken from ChEMBL document CHEMBL5154772, “Biological Investigation of a Water-Soluble Isoginkgetin-Phosphate Analogue, Targeting the Spliceosome with In Vivo Antitumor Activity” (J Med Chem, 2022).
# Active and inactive are the calls of the source. No cut-off for these calls is given here.
# How the values were obtained:
# [1] = AUCextra in Beagle dog at 26.76 mg/kg, iv administered as single dose measured up to 24 hrs; format: ADME, organism-based, Canis lupus familiaris; details: in vivo
# In short: (§1)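 Single intravenous dose. Mice were male C57BL/6J, 12 per route; tail-vein blood was collected under sodium heparin, with 3 mice sampled at each pair of times (0.083/2, 0.25/4, 0.5/8, 1/24 h). Dogs were male beagles (n=3); jugular blood was collected under K2 EDTA predose and at 0.083, 0.25, 0.5, 1, 2, 4, 6, 8 and 24 h. Plasma was prepared from the samples.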
# [2] = Cmax in Beagle dog at 26.76 mg/kg, iv administered as single dose measured up to 24 hrs; format: ADME, organism-based, Canis lupus familiaris; parameters: time < 24 hrs, dose 26.76 mg/kg, route iv; details: in vivo; in short: as §1
# [3] = Toxicity in C57BL/6 mouse assessed as change in kidney weight at 250 mg/kg, ip administered as single dose and measured after 15 days (reference value: 0.3 g); format: organism-based; details: in vivo, 360 h, time 15 day
# In short: (§2)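 Female C57BL/6 mice given one IP injection of 100 µL, at 50, 100, 250 or 500 mg/kg in sterile PBS, two mice per dose; PBS-injected controls. Behaviour checked right after and at 30 min. Body weight recorded every 2–3 days for 15 days, then liver, spleen and kidneys weighed.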
# [4] = molecular target: Delta-type opioid receptor (Homo sapiens) (UniProt P41143); experiment: Antagonist activity at OPRD1 (unknown origin) at 10 uM; format: functional; parameters: scale not given: the % may be the effect or the level left; details: filed as antagonist
# In short: (§3)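 Single-concentration safety screen at 10 μM across a 47-target panel. GPCRs were run in antagonist mode and enzymes in inhibitor mode.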
# [5] = Tmax in C57BL/6J mouse at 0.711 mg/kg, iv administered as single dose measured up to 24 hrs; format: ADME, organism-based; details: in vivo; in short: as §1
# [6] = Plasma protein binding in mouse assessed as unbound fraction at 2 uM by rapid equilibrium dialysis based LC-MS/MS analysis; format: ADME, cell-free
# In short: (§4)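 Binding was measured at 2 μM in triplicate by rapid equilibrium dialysis (8K MWCO). Quantification was by UPLC-MS/MS on a phenyl column in positive ESI MRM mode (m/z 727>567), with an ammonium formate pH 5 / 1,5-DMHA mobile phase at 50 °C. Both unbound fraction (fu) and % bound are reported.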
# [7] = Stability in mouse plasma assessed as compound remaining incubated up to 2 hrs by HPLC-MS/MS analysis; format: ADME, cell-free; details: read-out: Stability
# In short: (§5)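 Incubation in mouse or human plasma for up to 2 h, with compound remaining expressed as a percentage.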
# [8] = Antiproliferative activity against mouse MCA-205 cells assessed as decrease in cell viability at 10 uM measured after 72 hrs by MTT based colorimetric assay; format: functional
# HUVEC = experiment: Antiproliferative activity against human HUVEC cells assessed as decrease in cell viability at 10 uM measured after 72 hrs by MTT based colorimetric assay; format: functional
# [9] = Toxicity in C57BL/6 mouse assessed as change in kidney weight at 100 mg/kg, ip administered as single dose and measured after 15 days (reference value: 0.3 g); format: organism-based; details: in vivo, 360 h, time 15 day; in short: as §2
# [10] = Toxicity in C57BL/6 mouse assessed as change in liver weight at 50 mg/kg, ip administered as single dose and measured after 15 days (reference value: 1.2 to 1.3 g); format: organism-based; details: in vivo, 360 h, time 15 day; in short: as §2
# [11] = Metabolic stability in mouse liver microsomes assessed as parent compound remaining incubated for 45 mins in presence of NADPH by HPLC-MS/MS analysis; format: ADME, Microsome; details: read-out: Stability
# In short: (§6)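 Incubation with mouse or human liver microsomes for 45 min, with or without NADPH. Remaining parent compound was quantified over time by HPLC-MS/MS and expressed as % remaining; intrinsic clearance is given in μL/min/mg protein.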
# [12] = Plasma protein binding in human at 2 uM by rapid equilibrium dialysis based LC-MS/MS analysis; format: ADME, cell-free; details: read-out: PPB (converted); in short: as §4
# [13] = molecular target: Histamine H2 receptor (Homo sapiens) (UniProt P25021); experiment: Antagonist activity at HRH2 (unknown origin) at 10 uM; format: functional; parameters: scale not given: the % may be the effect or the level left; details: filed as antagonist; in short: as §3
# [14] = Toxicity in C57BL/6 mouse assessed as change in body weight at 250 mg/kg, ip administered as single dose and measured after 15 days (reference value: 23.5 to 24.2 g); format: organism-based; details: in vivo, 360 h, time 15 day; in short: as §2
# [15] = Cmax in C57BL/6J mouse at 9.103 mg/kg, ip administered as single dose measured up to 24 hrs; format: ADME, organism-based; parameters: time < 24 hrs, dose 9.103 mg/kg, route ip; details: in vivo
# In short: (§7)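 Single intraperitoneal dose in male C57BL/6J mice (12 per route). Tail-vein blood was collected under sodium heparin for plasma, with 3 mice sampled at each pair of times: 0.083/2, 0.25/4, 0.5/8 and 1/24 h. F denotes bioavailability.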
# [16] = molecular target: Prostaglandin G/H synthase 1 (Homo sapiens) (UniProt P23219); experiment: Inhibition of COX1 (unknown origin) at 10 uM
# [17] = Total clearance in Beagle dog at 26.76 mg/kg, iv administered as single dose measured up to 24 hrs; format: ADME, organism-based, Canis lupus familiaris; details: in vivo; in short: as §1
# [18] = molecular target: cGMP-inhibited 3',5'-cyclic phosphodiesterase 3A (Homo sapiens) (UniProt Q14432); experiment: Inhibition of PDE3A (unknown origin) at 10 uM; in short: as §3
# [19] = Toxicity in C57BL/6 mouse assessed as change in kidney weight at 50 mg/kg, ip administered as single dose and measured after 15 days (reference value: 0.3 g); format: organism-based; details: in vivo, 360 h, time 15 day; in short: as §2
# [20] = Oral bioavailability in C57BL/6J mouse at 9.103 mg/kg administered as single dose measured up to 24 hrs; format: ADME, organism-based; details: in vivo
# [21] = Metabolic stability in mouse liver microsomes assessed as parent compound remaining incubated for 45 mins in absence of NADPH by HPLC-MS/MS analysis; format: ADME, Microsome; details: read-out: Stability; in short: as §6
# MCA-205 [22] = experiment: Antitumour activity against mouse wild type MCA-205 cells implanted in C57BL/6 mouse assessed as decrease in tumour growth at 5 mg/kg,IT administered starting from day 7 post inoculation and thrice a week for 2 weeks; format: functional, organism-based
# In short: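 MCA205 WT fibrosarcoma cells were inoculated subcutaneously into the right flank of female C57BL/6 mice. Dosing was 5 mg/kg intratumoral, three times per week for two weeks, starting day 7 post-inoculation; controls were untreated. Tumor area was recorded every 3–4 days, and tumor size was measured at killing. Analysis was by one-way ANOVA.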
# [23] = Metabolic stability in human liver microsomes assessed as intrinsic clearance incubated for 45 mins by HPLC-MS/MS analysis; format: ADME, Microsome; details: read-out: CLH; in short: as §6
# [24] = Stability in human plasma assessed as compound remaining incubated up to 2 hrs by HPLC-MS/MS analysis; format: ADME, cell-free; details: read-out: Stability; in short: as §5
# MCA-205 [25] = experiment: Antitumor activity against mouse wild type MCA-205 cells implanted in C57BL/6 mouse assessed as decrease in tumor growth pretreatment at 2.5 mg/kg,iv administered starting from day 7 post inoculation at five days interval upto 17 days relative to control; format: functional, organism-based; details: time <= 17.0 day
# In short: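 MCA205 WT fibrosarcoma cells were inoculated subcutaneously into the right flank of female C57BL/6 mice. Dosing was 2.5 mg/kg iv from day 7 post-inoculation, repeated every 5 days until day 17; controls were untreated. Tumor area was recorded every 3–4 days up to ethical limits, and tumor size was measured at killing. Analysis was by one-way ANOVA.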
# [26] = AUCextra in C57BL/6J mouse at 0.711 mg/kg, iv administered as single dose measured up to 24 hrs; format: ADME, organism-based; details: in vivo; in short: as §1
# [27] = Half life in C57BL/6J mouse at 9.103 mg/kg, ip administered as single dose measured up to 24 hrs; format: ADME, organism-based; details: in vivo; in short: as §7
# Chain of cGMP-inhibited 3',5'-cyclic phosphodiesterase 3A (Homo sapiens) (Q14432 whole entry): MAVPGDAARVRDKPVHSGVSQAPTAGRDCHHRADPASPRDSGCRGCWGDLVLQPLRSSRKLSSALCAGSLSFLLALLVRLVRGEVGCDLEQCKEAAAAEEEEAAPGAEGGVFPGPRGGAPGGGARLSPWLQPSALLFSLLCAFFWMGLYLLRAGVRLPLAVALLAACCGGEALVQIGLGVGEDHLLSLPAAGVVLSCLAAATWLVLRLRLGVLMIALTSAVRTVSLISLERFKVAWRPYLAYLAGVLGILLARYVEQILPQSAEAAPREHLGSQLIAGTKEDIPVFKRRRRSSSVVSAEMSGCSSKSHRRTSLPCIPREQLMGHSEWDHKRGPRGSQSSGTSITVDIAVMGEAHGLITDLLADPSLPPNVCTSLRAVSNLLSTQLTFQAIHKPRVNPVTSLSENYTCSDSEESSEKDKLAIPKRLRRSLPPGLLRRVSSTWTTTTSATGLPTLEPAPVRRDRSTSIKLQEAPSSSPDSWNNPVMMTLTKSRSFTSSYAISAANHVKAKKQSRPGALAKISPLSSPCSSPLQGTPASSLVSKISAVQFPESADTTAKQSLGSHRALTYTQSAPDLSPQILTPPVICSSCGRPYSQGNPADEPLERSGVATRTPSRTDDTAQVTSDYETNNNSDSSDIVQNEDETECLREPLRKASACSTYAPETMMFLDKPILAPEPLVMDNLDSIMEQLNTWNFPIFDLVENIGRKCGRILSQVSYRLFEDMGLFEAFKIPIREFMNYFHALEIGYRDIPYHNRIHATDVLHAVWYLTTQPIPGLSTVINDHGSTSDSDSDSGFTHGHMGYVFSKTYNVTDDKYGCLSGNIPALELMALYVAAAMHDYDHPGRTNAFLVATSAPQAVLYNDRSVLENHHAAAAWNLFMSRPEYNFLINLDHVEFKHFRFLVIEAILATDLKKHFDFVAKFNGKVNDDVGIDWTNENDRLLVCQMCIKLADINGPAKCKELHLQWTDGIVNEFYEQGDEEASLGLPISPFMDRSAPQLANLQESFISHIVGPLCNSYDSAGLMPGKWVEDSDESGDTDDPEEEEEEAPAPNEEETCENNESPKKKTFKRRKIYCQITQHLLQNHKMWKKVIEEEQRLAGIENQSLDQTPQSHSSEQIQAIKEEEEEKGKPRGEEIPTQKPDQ
# Chain of Histamine H2 receptor (Homo sapiens) (P25021 whole entry): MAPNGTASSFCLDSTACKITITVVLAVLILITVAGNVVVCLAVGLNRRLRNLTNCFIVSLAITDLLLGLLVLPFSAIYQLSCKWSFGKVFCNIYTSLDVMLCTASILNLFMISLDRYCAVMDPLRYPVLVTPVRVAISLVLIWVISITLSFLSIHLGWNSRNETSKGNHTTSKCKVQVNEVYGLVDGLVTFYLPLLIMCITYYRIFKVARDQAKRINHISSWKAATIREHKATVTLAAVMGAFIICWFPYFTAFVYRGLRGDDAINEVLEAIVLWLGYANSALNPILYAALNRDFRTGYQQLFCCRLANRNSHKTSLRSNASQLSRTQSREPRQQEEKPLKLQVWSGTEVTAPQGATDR
# Chain of Delta-type opioid receptor (Homo sapiens) (P41143 whole entry): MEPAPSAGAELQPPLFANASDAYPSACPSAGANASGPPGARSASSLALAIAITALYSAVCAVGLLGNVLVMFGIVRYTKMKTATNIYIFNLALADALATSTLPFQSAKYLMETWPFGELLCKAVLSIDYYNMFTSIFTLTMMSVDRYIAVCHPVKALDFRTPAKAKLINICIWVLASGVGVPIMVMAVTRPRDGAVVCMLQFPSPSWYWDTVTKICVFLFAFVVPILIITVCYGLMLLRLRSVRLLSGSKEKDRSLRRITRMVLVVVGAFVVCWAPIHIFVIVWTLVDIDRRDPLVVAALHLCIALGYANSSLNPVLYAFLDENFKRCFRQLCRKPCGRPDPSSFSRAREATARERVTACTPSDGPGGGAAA
structure (smiles),measurement,setting,value
COc1ccc(-c2cc(=O)c3c(O)cc(OP(=O)([O-])[O-])c(-c4cc(-c5cc(=O)c6c(O)cc(OP(=O)([O-])[O-])cc6o5)ccc4OC)c3o2)cc1.[Na+].[Na+].[Na+].[Na+],%AUCextra,[1],0.9%
same,Cmax,[2],272 µg/mL
same,Activity,[3],0.1 g
same,Activity,[4],53%
same,Tmax,[5],5 min
same,fraction unbound at 2 µM,[6],0.02
same,remaining at 2 h,[7],98.1%
same,Activity,[8],20%
same,Activity,HUVEC,25%
same,Activity,[9],0.2 g
same,Activity,[10],1 g
same,remaining at 0.75 h,[11],82.3%
same,fraction unbound at 2 µM,[12],0.017
same,Activity,[13],40%
same,Activity,[14],19.1 g
same,Cmax,[15],2.08 µg/mL
same,inhibition,[16],52.8%
same,clearance,[17],0.69 mL/min/kg
same,inhibition,[18],84.8%
same,Activity,[19],0.3 g
same,bioavailability,[20],86%
same,remaining at 0.75 h,[21],72.4%
same,Activity,MCA-205 [22],Active
same,microsomal CLint,[23],11 µL/min/mg
same,remaining at 2 h,[24],94.1%
same,Activity,MCA-205 [25],Active
same,%AUCextra,[26],15.2%
same,half-life,[27],48 min
